# Reference: ChEMBL document CHEMBL2384967, “Benzimidazole-based antibacterial agents against Francisella tularensis” (Bioorg Med Chem, 2013)
# How the values were obtained:
# [1] = system: Vero; assay: Cytotoxicity against african green monkey vero cells after 3 days; type: cell-based; settings: Chlorocebus sabaeus, 72 h
# In short: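 Vero cells grown in L15 medium without CO2, 1.25×10^5 per well. Triplicate 2-fold drug dilutions from 200 µg/mL, with resazurin at a final 25 µg/mL, for 3 days at 37 °C. LD is the lowest concentration that inhibits growth, with no resazurin reduction.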
# [2] = system: Francisella tularensis; assay: Antibacterial activity against Francisella tularensis LVS after 18 hrs by Microplate Alamar Blue assay; type: functional
# [3] = system: Francisella tularensis; assay: Antibacterial activity against Francisella tularensis LVS at 1 ug/ml by Microplate Alamar Blue assay; type: functional; settings: read-out: GI
# [4] = system: Francisella tularensis; assay: Antibacterial activity against Francisella tularensis LVS infected in mouse RAW 264.7 macrophages assessed as log reduction in CFU at 2 to 50 ug/ml after 18 hrs relative to control; type: functional
# [5] = system: Francisella tularensis; assay: Antibacterial activity against Francisella tularensis LVS infected in mouse RAW 264.7 macrophages after 18 hrs; type: functional
# [6] = system: Francisella tularensis; assay: Antibacterial activity against Francisella tularensis LVS at 0.2 ug/ml by Microplate Alamar Blue assay; type: functional; settings: read-out: GI
Compound,IC50 [1],MIC90 [2],inhibition of growth at 1 µg/mL [3],FC [4],Activity [5],inhibition of growth at 0.2 µg/mL [6]
CCOC(=O)Nc1cc(NC(=O)c2ccccc2)c2[nH]c(-c3ccc(Br)cc3)nc2c1,> 200 µg/mL,0.48 µg/mL,> 90%,,,
CCOC(=O)Nc1cc(N)c2[nH]c(-c3cc(C)cc(C)c3)nc2c1,> 200 µg/mL,4.33 µg/mL,> 90%,,,
CCOC(=O)Nc1cc(N)c2[nH]c(-c3ccc(Br)cc3)nc2c1,> 200 µg/mL,2.99 µg/mL,> 90%,,,
O=C(Nc1cc2nc(-c3cccs3)[nH]c2cc1N1CCCCC1)OCc1ccccc1,> 200 µg/mL,0.98 µg/mL,> 90%,2,Dose-dependent effect,
CCN(CCN(C)C)c1cc2[nH]c(C3CCCCC3)nc2cc1NS(=O)(=O)c1ccccc1,> 200 µg/mL,35.8 µg/mL,> 90%,,,
O=C(Nc1cc2nc(C3CCCCC3)[nH]c2cc1N1CCCC1)C1CC1,> 200 µg/mL,2.1 µg/mL,> 90%,,,
CCOC(=O)Nc1cc(NC(=O)c2ccc(OC)cc2)c2[nH]c(-c3ccc(C(=O)OC)cc3)nc2c1,> 200 µg/mL,,> 90%,,,40%
CCOC(=O)Nc1cc(NC(=O)c2ccccc2)c2[nH]c(-c3ccc(C(=O)OC)cc3)nc2c1,650 µg/mL,,> 90%,,,40%
CCN(CC)c1cc2[nH]c(-c3ccc(F)cc3)nc2cc1NC(=O)C1CCC1,> 200 µg/mL,4.84 µg/mL,> 90%,,,
CCOC(=O)Nc1cc(NC(=O)c2ccccc2)c2[nH]c(-c3ccco3)nc2c1,> 200 µg/mL,3.8 µg/mL,> 90%,,,40%
CCOC(=O)Nc1cc(NC(=O)C2CCCC2)c2[nH]c(-c3ccc(Br)cc3)nc2c1,> 200 µg/mL,0.75 µg/mL,> 90%,,,
CCOC(=O)Nc1cc(NC(=O)c2ccc(F)cc2)c2[nH]c(-c3ccco3)nc2c1,> 200 µg/mL,2.8 µg/mL,> 90%,,,40%
O=C(Nc1cc2nc(-c3ccco3)[nH]c2cc1N1CCCCC1)c1cccc2ccccc12,> 200 µg/mL,2.4 µg/mL,> 90%,2,Dose-dependent effect,
CCN(CC)c1cc2[nH]c(-c3ccccc3)nc2cc1NC(=O)c1ccc(C)cc1,> 200 µg/mL,12.9 µg/mL,> 90%,,,40%
CCN(CC)c1cc2[nH]c(-c3ccc(C)cc3)nc2cc1NC(=O)C1CCC1,> 200 µg/mL,1.16 µg/mL,> 90%,,,40%
CCOC(=O)Nc1cc(NC(=O)C2CCCCC2)c2[nH]c(-c3ccc(C(=O)OC)cc3)nc2c1,> 200 µg/mL,1.5 µg/mL,> 90%,,,40%
CC(C)(C)OC(=O)Nc1cc(NC(=O)OCc2ccccc2)c2[nH]c(-c3ccccc3)nc2c1,> 200 µg/mL,0.35 µg/mL,> 90%,,,
COc1ccccc1C(=O)Nc1cc2nc(-c3ccco3)[nH]c2cc1N1CCCCC1,> 200 µg/mL,2.1 µg/mL,> 90%,2,Dose-dependent effect,
CN(C)CCN(C)c1cc2[nH]c(C3CCCCC3)nc2cc1NS(=O)(=O)c1ccccc1,> 200 µg/mL,48.6 µg/mL,> 90%,,,
CCOC(=O)Nc1cc(NC(=O)c2ccccc2OC)c2[nH]c(-c3ccc(Br)cc3)nc2c1,> 200 µg/mL,1.4 µg/mL,> 90%,,,
CCN(CC)c1cc2[nH]c(-c3ccccc3OC)nc2cc1NC(=O)c1ccccc1OC,> 200 µg/mL,4.85 µg/mL,> 90%,,,
COc1ccccc1C(=O)Nc1cc2nc(-c3cccs3)[nH]c2cc1N1CCCCC1,> 200 µg/mL,1.6 µg/mL,> 90%,,,
CCN(CC)c1cc2[nH]c(-c3ccccc3OC)nc2cc1NC(=O)C1CCC1,> 200 µg/mL,7.59 µg/mL,> 90%,,,
